# This is a sample that favours compounds with a hit; in the whole collection about 2.9% have one here.
# PAX8 inh HTS – inhibitors of PAX8-driven TPO luciferase reporter, primary screen, RMG-I cells, single concentration; 360,000 compounds, 1.2% hits; inhibition, % at 12.6 µM; AID 652154, 2013; SteadyGlo, 24 h;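 active = mean replicate inhibition at least 60% with every replicate also reaching 60%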;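 also: luciferase light reporting Pax8 driven TPO promoter activity; plate controls were median of neutral control wells for no effect and mitoxantrone controls for full effect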
# CDK5 inh – inhibitors of human CDK5/p35 kinase, primary screen, biochemical, single concentration; Cyclin-dependent kinase 5 (Homo sapiens) + Cyclin-dependent kinase 5 activator 1 (Homo …; Recombinant CDK5/p35, ADP-Glo luminescence, 60 min; inhibition, % at 10 µM; 330,000 compounds, 0.01% hits; AID 488839, 2010;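 active = highest replicate inhibition of at least 50% and at least 75% of replicates reaching 50%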;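 also: plate controls were DMSO neutral control for no effect and GW8510 at 10 µM for full effect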
# dFosB act – activators of delta FosB homodimer, primary screen, biochemical, fluorescence polarization, TAMRA-CDK5 oligo, single point; Protein FosB (Mus musculus), P13346; purified delta FosB; percent of positive-control signal above neutral wells; activation, % at 25 µM; 340,000 compounds, 0.99% hits;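 active = mean activation above about 17%, with every replicate also reaching it, limit read from the data, passing the limit was not always enough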
# Target sequence (P13346 whole entry, looked up): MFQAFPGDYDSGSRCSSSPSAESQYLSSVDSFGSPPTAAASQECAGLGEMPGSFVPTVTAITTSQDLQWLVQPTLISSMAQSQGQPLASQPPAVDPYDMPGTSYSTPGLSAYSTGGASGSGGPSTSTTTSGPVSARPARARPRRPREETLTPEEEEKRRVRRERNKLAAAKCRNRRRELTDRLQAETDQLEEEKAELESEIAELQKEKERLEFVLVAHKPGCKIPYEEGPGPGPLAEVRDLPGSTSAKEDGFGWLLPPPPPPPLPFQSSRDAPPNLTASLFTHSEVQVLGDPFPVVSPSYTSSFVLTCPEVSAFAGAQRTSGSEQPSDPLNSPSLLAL
# Cneo AK release – Cryptococcus neoformans cell lysis inducers, primary screen, AK release luminescence, single concentration; C. neoformans lysis, adenylate kinase release luminescence, 4 h; normalised: neutral wells 0, clomiphene wells 100; lysis activity, % at 15 µM; 360,000 compounds, 0.2% hits; AID 651654, 2012;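 active = mean lysis activity across replicates of at least 80%, whatever share of replicates individually reach that level; inactive = mean lysis activity below 80%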
#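 Assay system: log-phase C. neoformans yeast / Quantity: yeast cell density of 5 × 10^6 cells/mL / Medium: fresh YPD growth medium / Compound: single dose / Timing: static 4 h at 37 °C with compound, 1 h detection / Measured by: adenylate kinase release luminescence / Read-out: lysis from increased AK signal / Benchmarks: Clomiphene as positive lysis control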
# GSIS activator – GLuc luminescence reporter in INS-1E cells, primary screen for activators of glucose-dependent secretion of insulin | INS-1E GLuc reporter insulin secretion, 2-3 h | activation, % at 16.6 µM | 370,000 compounds, 0.61% hits | AID 743287, 2014;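 active = lowest replicate activation of at least 40%, so every replicate reaches that level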;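 also: 0% = median of neutral control wells and 100% = median of IBMX positive control wells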
# Env fusion inh – inhibitors of HIV-1 Env-driven cell-cell fusion, primary screen, HeLa-JRFL effector, CEM21 target cells, luciferase | inhibition, % at 12.3 µM | 360,000 compounds, 1.1% hits | AID 651610, 2012;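 active = mean replicate inhibition score of at least 50 and every replicate individually at or above 50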;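 also: 0% = plate neutral controls and 100% = maraviroc near 300 nM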
# * = called active by the depositor; x = no result shown; [ ] = another dose, or the depositor's remark.
SMILES,PAX8 inh HTS,CDK5 inh,dFosB act,Cneo AK release,GSIS activator,Env fusion inh
C[C@@H]1CN([C@H](C)CO)C(=O)c2cc(C#CCN(C)C)cnc2O[C@H]1CN(C)S(=O)(=O)c1cn(C)cn1,x,x,x,6.3,40.4*,-16.3[16.7 µM]
CC(=O)Nc1nc(C)c(-c2csc(Nc3cccc(C(C)=O)c3)n2)s1,12.5,0.7,-10.5,0.9,-5.0,28.6
CO[C@H]1CN(C)C(=O)c2ccc(NC(=O)c3ccccc3)cc2OC[C@@H](C)NC[C@H]1C,-13.9,x,x,-0.9,10.7,x
COc1ccc(-n2cnc3ccccc32)cc1,x,-1.7,6.0,4.0,16.9,x
O=C(C1CC1)N1CC(=O)N2[C@H](C1)[C@H](c1ccc(C#Cc3cccc(F)c3)cc1)[C@@H]2CO,68.6*,x,x,x,-19.9,x
CSCCC(C(=O)NC1CCCC1)n1c(-c2ccccn2)nc2ccccc21 (configuration not stated),15.6,x,x,x,1.4,-42.7
CCC(=O)Nc1ccc2c(c1)C(=O)N(C)[C@H]1CC[C@H](CC(=O)N[C@@H](C)c3ccccc3)O[C@@H]1CO2,-1.9,x,x,2.4,-0.4,-7.1[16.7 µM]
CC(C)(C)OC(=O)N1CCCN(C(=O)c2ccc(Cl)cc2)CC1,9.9,-0.7,-8.7,-3.6,191.8*,18.8
O=C(c1ccccc1)N1CCC2CCN(CCc3ccccc3)CC21 (configuration not stated),-7.3,x,x,x,x,5.2
COc1ccc(C(=O)CSc2nnc(-c3cccs3)n2-c2ccccc2)cc1,x,-0.9,-2.2,-2.5,45.9*,x
CCn1c2ccccc2c2cc(NC(=O)CSc3nnc(-c4ccccc4OC)n3N)ccc21,x,-0.3,0.3,x,-27.7,133.4*
COc1cccc(/C=N/NC(=O)CNC(=O)/C=C\c2ccccc2)c1O,16.1,-1.4,58.0*,0.4,-1.6,6.7
C[C@@H]1CN([C@H](C)CO)C(=O)c2cccc(NS(=O)(=O)c3cn(C)cn3)c2O[C@@H]1CN(C)CC1CC1,x,x,x,1.8,10.8,-21.1[16.7 µM]
CO[C@@H]1CN(C)C(=O)c2cc(NC(=O)c3ccc(F)cc3)ccc2OC[C@@H](C)N(C(C)=O)C[C@H]1C,x,x,x,-3.5,0.5,x
O=C(NCCC1CCCCN1S(=O)(=O)c1ccc(F)cc1)C(=O)NCc1cccnc1 (configuration not stated),20.0,0.8,-7.2,1.7,49.7*,x
COCCNC(=O)C[C@@H]1C[C@H]2c3cc(NC(=O)Nc4ccc(C(F)(F)F)cc4)ccc3O[C@H]2[C@H](CO)O1,91.1*,x,x,47.5,-1.9,25.5[16.7 µM]
O=C(C[C@@H]1CC[C@H]2[C@@H](COC[C@@H](O)CN2Cc2ccc(Cl)cc2)O1)NCc1cccc(F)c1,x,x,x,103.6*,-9.5,x
C[C@H](CO)N1C[C@H](C)[C@H](CN(C)C(=O)CC2CC2)Oc2ncc(C#CC(C)(C)O)cc2C1=O,x,x,x,-2.0,8.2,-5.4[16.7 µM]
CO[C@@H]1CN(C)C(=O)c2ccc(NC(C)=O)cc2OC[C@@H](C)N(C(=O)C2CC2)C[C@H]1C,-0.3,x,x,-8.6,0.8,x
CO[C@H]1CN(C)C(=O)c2cc(NS(=O)(=O)CC(F)(F)F)ccc2OC[C@H](C)N(C)C[C@@H]1C,-17.0,x,x,60.4,7.2,12.7[16.7 µM]
COc1ccc(C#Cc2ccc3c(c2)O[C@H](CN(C)C(C)=O)[C@@H](C)CN([C@@H](C)CO)S3(=O)=O)cc1,x,x,x,98.4*,8.2,27.3[16.7 µM]
COc1ccc(C(C)=O)cc1Cn1cnc2c(cnn2C)c1=O,6.5,-0.9,2.9,0.0,50.1*,9.5
